CaV13 FRET inh: Primary screen for inhibitors of IQ motif and Ca2+-dependent inactivation inhibitor domain binding in CACNA1D, Förster resonance energy transfer in living cells, …; HEK cells, CFP/YFP FRET ICDI-IQ, plate reader, 10 min; percent FRET-ratio fall versus neutral wells; inhibition, % at 12.3 µM; hit rate 0.098% among 340,000; AID 743397;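 active = mean replicate inhibition of at least 30% and at least 1% of replicates passing that level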;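 also: 0% = median of the neutral control wells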
Arr AP2 block: inhibitors of human beta-arrestin and AP2 interaction. hit rate 0.31% among 340,000. FITC-arrestin peptide / GST-AP2 beads, flow cytometry; AP2 beta2 appendage carries R879A mutation. inhibition, % at 10 µM;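 active = inhibition above a set limit, near 3 SD of compounds lacking own fluorescence, cut at about 54% in these data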;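 also: plate controls were DMSO wells for no effect and 5 µM unlabelled arrestin peptide for full effect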
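System: GST-AP2 R879A glutathione beads | Also added: FITC-arrestin peptide, 50 nM | Times: 12 min plus 1 h, RT | Signal: Bead flow cytometry, FITC channel | Buffer or medium: PBS with 0.05% Tween 20 and 0.1% BSA | Read-out basis: Percent drop in bead-associated FITC signal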
ADAM17 inh: ADAM17 inhibition, QFRET primary screen. P78536. recombinant ADAM17, EDANS/DABCYL FRET peptide cleavage. inhibition, % at 6.95 µM. hit rate 0.83% among 370,000;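 active = inhibition above the mean of compounds lying between control limits plus 3 SD, set per campaign, cut at about 8.5% in these data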;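 also: 0% = DMSO-only wells as the low control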
ADAM10 inh: ADAM10 inhibition, QFRET primary screen | recombinant ADAM10, EDANS/DABCYL FRET peptide cleavage, 3 h | O14672 | inhibition, % at 7 µM | hit rate 0.62% among 370,000;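 active = inhibition above a per-campaign cutoff equal to the mean of compounds falling between control-based bounds plus 3 SD, cut at about 20% in these data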;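 also: 0% = DMSO wells while the 100% control is not disclosed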
FAS-TE inh: inhibitors of human fatty acid synthase thioesterase domain; P49327; recombinant FAS-TE, OMFH fluorogenic substrate, fluorescence endpoint; hit rate 0.67% among 360,000; inhibition, % at 15 µM; AID 602261;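 active = compounds whose normalised, plate-corrected inhibition of enzyme fluorescence in the single-dose primary screen is 50% or more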;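 also: 0% = DMSO with enzyme and 100% = substrate without enzyme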
CendR NRP1 mod: NRP-1/CendR interaction modulation; AID 602438; hit rate 0.85% among 360,000; FAM-RPARPAR peptide binding to NRP-1, fluorescence polarization; O14786; inhibition, % at 25 µM;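 active = inhibition or corrected inhibition above about 18%, plus a signal ratio from 0.5 to 1.5, limit read from the data, passing the limit was not always enough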
Target sequence (O14786 whole entry, looked up): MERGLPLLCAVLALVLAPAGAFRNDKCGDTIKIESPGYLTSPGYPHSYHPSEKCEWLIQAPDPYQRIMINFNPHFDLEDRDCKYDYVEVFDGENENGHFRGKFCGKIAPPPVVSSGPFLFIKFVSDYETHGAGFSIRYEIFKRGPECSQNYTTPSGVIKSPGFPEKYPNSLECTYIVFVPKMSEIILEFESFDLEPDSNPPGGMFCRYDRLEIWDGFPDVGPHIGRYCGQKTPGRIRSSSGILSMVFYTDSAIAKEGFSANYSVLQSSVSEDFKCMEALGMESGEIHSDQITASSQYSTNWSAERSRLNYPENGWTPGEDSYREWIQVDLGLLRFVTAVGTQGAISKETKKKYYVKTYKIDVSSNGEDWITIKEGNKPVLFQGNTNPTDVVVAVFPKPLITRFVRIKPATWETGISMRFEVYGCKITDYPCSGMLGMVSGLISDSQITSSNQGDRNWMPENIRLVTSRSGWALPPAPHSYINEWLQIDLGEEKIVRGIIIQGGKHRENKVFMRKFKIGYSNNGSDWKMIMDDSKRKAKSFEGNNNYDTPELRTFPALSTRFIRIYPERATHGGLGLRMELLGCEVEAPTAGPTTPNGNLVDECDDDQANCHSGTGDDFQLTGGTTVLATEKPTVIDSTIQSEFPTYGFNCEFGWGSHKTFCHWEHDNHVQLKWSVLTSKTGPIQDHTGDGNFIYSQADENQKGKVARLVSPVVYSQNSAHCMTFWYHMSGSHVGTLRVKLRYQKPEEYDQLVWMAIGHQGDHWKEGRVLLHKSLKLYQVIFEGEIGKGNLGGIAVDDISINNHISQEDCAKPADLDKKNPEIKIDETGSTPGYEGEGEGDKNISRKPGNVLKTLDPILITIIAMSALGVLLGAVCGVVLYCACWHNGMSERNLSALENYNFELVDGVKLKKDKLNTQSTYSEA
ADAM10 confirm: confirmation of inhibitors of human ADAM10. hit rate 1% among 2,100. inhibition, % at 6.95 µM. shares compounds with ADAM10 inh. ADAM10 QFRET peptide cleavage, EDANS fluorescence;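 active = inhibition above about 20% chosen separately for each screening run, limit read from the data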;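 also: 0% = DMSO wells and 100% = marimastat wells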
ADAM17 counter: counter-screen for ADAM10 exosite inhibitors: inhibitors of human ADAM17; AID 743214; ADAM17 QFRET peptide cleavage, EDANS fluorescence; inhibition, % at 6.95 µM; shares compounds with ADAM10 inh; hit rate 0.5% among 2,100;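 active = mean triplicate inhibition above the solvent-only control wells' mean plus 3 SD, cut at about 12% in these data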;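 also: 0% = DMSO wells and 100% = marimastat wells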
ADAM10 counter: ADAM10 inhibition, counter-screen for ADAM17 exosite hits; recombinant ADAM10, EDANS/DABCYL FRET peptide cleavage, 3 h; shares compounds with ADAM17 inh; inhibition, % at 6.95 µM; hit rate 47% among 2,900; AID 743256;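 active = mean inhibition over the triplicate runs exceeds the activity threshold set in the earlier primary screen, cut at about 20% in these data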;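 also: 0% = DMSO wells and 100% = marimastat wells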
ADAM17 confirm: human ADAM17 inhibition, confirmation | shares compounds with ADAM17 inh | recombinant ADAM17, EDANS/DABCYL QFRET peptide cleavage | inhibition, % at 6.95 µM | hit rate 65% among 2,900 | AID 743257;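 active = mean inhibition across replicates above the hit cutoff set in the primary screen, cut at about 8.5% in these data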;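 also: 0% = DMSO wells and 100% = marimastat wells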
The depositor's hits bear a star; nt = no result shown. Most compounds without a hit are left out; they make up all but 2.9% or so of the library.

SMILES	CaV13 FRET inh	Arr AP2 block	ADAM17 inh	ADAM10 inh	FAS-TE inh	CendR NRP1 mod	ADAM10 confirm	ADAM17 counter	ADAM10 counter	ADAM17 confirm
CC(C)C[C@H](NC(=O)c1nc[nH]c1C(=O)NCCCCCNC(=O)OC(C)(C)C)C(=O)OC(C)(C)C	-4.7	6.0	9.8*	22.8*	16.4	-5.9	4.3	0.0	34.8*	15.2*
COc1ccc(Cn2nnnc2C(C(C)C)N(Cc2ccco2)Cc2cccs2)cc1 (centres undefined)	nt	-4.1	13.5*	20.5*	24.0	-4.6	1.9	0.5	20.0*	13.2*
Cc1ccc(C)c(C(=O)NC(C)CCc2ccccc2)c1 (centres undefined)	-4.6	27.9	-0.1	-1.1	-2.4	4.8	nt	nt	nt	nt
CCOC(=O)[C@H]1[C@H]2COc3ccc(C)cc3[C@@H]2N2C(=O)CN(Cc3ccc(C)cc3)C(=O)[C@@]12C	-9.3	-0.8	1.4	2.2	3.5	-2.4	nt	nt	nt	nt
CCN1C(=O)[C@H]2[C@@H](c3ccc(-c4ccccc4)cc3)N[C@@](C)(C(=O)OC)[C@H]2C1=O	-5.1	-5.8	-3.5	7.6	-2.8	12.7	nt	nt	nt	nt
COC(=O)[C@]12C[C@H](CC(=O)NCc3cccs3)C(=O)N(Cc3ccco3)C1=C[C@H](C(C)(C)C)O[C@@H]2C	nt	nt	0.2	-3.8	nt	nt	nt	nt	nt	nt
Cc1cc(C)c(O)c(-c2n[nH]c3c2C(c2cccc(O)c2)N(Cc2ccco2)C3=O)c1 (centres undefined)	-5.9	-10.3	20.6*	36.7*	3.3	-7.5	6.7	1.4	47.6*	23.0*
COc1ccc(C(=O)CSc2nnc(-c3cccc(Cl)c3)n2Cc2ccco2)cc1	nt	nt	-2.4	-3.9	nt	nt	nt	nt	nt	nt
CC(=O)Nc1ccc(NC(=O)CSc2nnc(-c3n[nH]c4c3CCC4)n2N)cc1	nt	nt	-0.8	-3.4	nt	nt	nt	nt	nt	nt
O=C(Cc1ccc(Br)cc1)Nc1cccc(S(=O)(=O)N2CCCCC2)c1	-4.8	nt	12.3*	23.3*	24.8	-4.2	3.5	1.8	6.7	6.0
O=C(COc1ccc(S(=O)(=O)N2CCCCC2)cc1Cl)N1CCOCC1	-7.1	8.6	-1.5	-1.4	-1.8	2.0	nt	nt	nt	nt
OCc1nc2ccccc2n1CCCc1ccccc1	-5.9	nt	-3.0	-10.3	-1.9	12.5	nt	nt	nt	nt
Cc1ccccc1N=C1NC(=O)/C(=C/c2cccn2C)S1	-5.2	-10.1	9.9*	27.4*	3.1	-154.6	-0.7	6.0	16.6	12.6*
COc1cc(OC)c2ccc(=O)oc2c1C(CC(=O)N1CCOCC1)c1ccc2c(c1)OCO2 (centres undefined)	-5.9	-5.6	-11.4	-61.5	-1.6	-0.4	nt	nt	nt	nt
O=C(COc1ccc(Br)cc1)N1CCN(c2ccc([N+](=O)[O-])c(N3CCCCC3)c2)CC1	-4.6	23.7	10.9*	24.0*	27.6	9.6	7.5	1.2	32.1*	18.0*
COc1ccc(NC(=O)Nc2ccc3c(c2)C(=O)N([C@H](C)CO)C[C@H](C)[C@@H](CN(C)C(=O)Nc2ccc(C(F)(F)F)cc2)O3)cc1	-9.6	0.9	15.5*	32.0*	14.1	10.6	4.8	0.1	20.6*	11.6*
O=C(NCc1ccccc1)c1onc(CSc2ccccc2)c1C(=O)NCC1CC1	-9.2	-5.3	11.8*	25.3*	39.8	4.7	7.4	3.1	40.8*	21.8*
CC(C)(C)c1ccc(OCCC(=O)Nc2cccc(S(=O)(=O)N3CCCC3)c2)cc1	-6.6	23.4	8.9*	22.4*	38.2	-0.5	10.4	3.3	36.8*	22.5*
CNC(=S)N(CCc1c(C)[nH]c2ccc(C)cc12)Cc1cccs1	-0.3	9.0	9.8*	21.8*	20.0	3.6	1.8	2.0	16.3	10.0*
COc1ccc(OC)c(-c2csc(NC(=O)COC(=O)C3(C)CC3(Cl)Cl)n2)c1 (centres undefined)	-15.3	-6.7	17.7*	39.0*	33.0	5.1	10.0	2.9	18.1	12.2*
O=C(Nc1cccc(S(=O)(=O)N2CCCCC2)c1)c1cccs1	-4.7	-8.2	2.1	17.2	5.2	16.0	nt	nt	nt	nt
COc1ccc(-c2csc(Nc3ccccc3)n2)cc1	-19.7	-25.4	-0.3	11.9	29.4	6.4	nt	nt	nt	nt
C[C@H](NC(=O)c1nc[nH]c1C(=O)N[C@@H](Cc1ccccc1)C(=O)OC(C)(C)C)c1ccccc1	-6.4	-4.3	17.8*	37.1*	17.4	-0.1	10.2	2.6	54.9*	27.9*
COc1ccc(N2C(=O)C3C4C=CC(c5ccccc5)(C3C2=O)C2C(=O)N(c3ccc(OC)cc3)C(=O)C42)cc1 (centres undefined)	-2.4	31.3	-1.1	3.6	-2.5	0.1	nt	nt	nt	nt
COC(=O)c1cc2cc(NS(=O)(=O)c3ccc(C)cc3)ccc2s1	-3.0	-10.3	14.8*	27.7*	21.0	-4.5	8.6	2.8	17.0	10.3*
SMILES	CaV13 FRET inh	Arr AP2 block	ADAM17 inh	ADAM10 inh	FAS-TE inh	CendR NRP1 mod	ADAM10 confirm	ADAM17 counter	ADAM10 counter	ADAM17 confirm
O=C(C1CCC(Cn2c(=S)[nH]c3ccccc3c2=O)CC1)N1CCN(c2ccccc2)CC1 (centres undefined)	-5.9	1.6	9.1*	24.9*	25.9	-9.9	10.7	3.0	17.0	6.9
COc1ccc(S(=O)(=O)N2CCOCC2)cc1NC(=O)CN1C(=O)NC2(CCC(C)CC2)C1=O (centres undefined)	-5.2	nt	-4.5	-6.8	-7.5	-6.6	nt	nt	nt	nt
O=C(COc1ccc(C(=O)O)cc1)Nc1cccc(C(F)(F)F)c1	-2.0	-1.5	-4.2	5.4	-1.1	-12.1	nt	nt	nt	nt
CCOc1cc(C2C3=C(CC(C)(C)CC3=O)OC3=C2C(=O)CC(C)(C)C3)cc([N+](=O)[O-])c1O	7.6	-0.6	-8.1	-13.1	-3.1	1.3	nt	nt	nt	nt
CCCC1(C(=O)O)NC(c2ccccc2O)C2C(=O)N(Cc3ccccc3)C(=O)C21 (centres undefined)	-8.2	-2.0	-4.2	-12.8	-4.5	3.7	nt	nt	nt	nt
CC(NS(=O)(=O)OCC(Cl)(Cl)Cl)c1ccc(C(C)(C)C)cc1 (centres undefined)	-10.6	0.3	14.6*	31.0*	33.0	5.5	9.2	3.0	45.4*	22.1*
Cc1ccc(C)c(S(=O)(=O)N2CCN(C(=O)Cc3c(F)cccc3Cl)CC2)c1	-19.5	-0.1	-0.6	-1.6	13.8	-16.7	nt	nt	nt	nt
